This note sets out measurements from ChEMBL document CHEMBL1122917, “Vinblastin-23-oyl amino acid derivatives: chemistry, physicochemical data, toxicity, and antitumor activities against P388 and L1210 leukemias” (J Med Chem, 1985).

Experiment [1] relates to Mus musculus. Put plainly: Number of survivors of DBA2 mice on 30th day after inoculation with L1210 leukemia cell line intraperitoneally at a dose of 6 mg/kg/day; 0/10. It is filed as functional. The settings on record: route intraperitoneal.
Experiment [2] concerns Mus musculus. Nature of the experiment: Number of survivors on 30th day at dose 4 mg/kg/day in 10 mice implanted with P388 leukemia cell line; 0 /10. It is filed as functional.
Experiment [3] relates to Mus musculus. Put plainly: Number of survivors on 30th day at dose 11 mg/kg/day in 10 mice implanted with P388 leukemia cell line; 0/10. The format is functional.
The test system of experiment [4] is Mus musculus. Nature of the experiment: Number of survivors on 30th day at dose 7 mg/kg/day in 9 mice implanted with P388 leukemia cell line; 1 /9. The format is functional.
Experiment [5] has as its system Mus musculus. Put plainly: Percent increase in life span of BDF1 mice after inoculation with P388 leukemia intraperitoneally at a dose of 4 mg/kg per day. The settings on record: P388, ip.
Experiment [6] has as its system Mus musculus. Nature of the experiment: 7 Percent increase in life span at dose 75 mg/kg/day in 7 mice implanted with P388 leukemia cell line for 1,8,15 schedule day in Exp-1. It is filed as functional.
Experiment [7] relates to Mus musculus. Nature of the experiment: Percent increase in life span of DBA2 mice after inoculation with L1210 leukemia intravenously at a dose of 45 mg/kg per day. The following applies: route intravenous. The format is functional. In outline: (§1)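 Female DBA2 mice inoculated iv on day 0 with 10^4 L1210 cells; drugs given iv as sulfate salts in physiological saline, mostly once on day 1. %ILS from all deaths and survivors as (T/C × 100) − 100; survivors scored on days 30 and 60.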

In experiment [8] the test system is Mus musculus. Nature of the experiment: Percent increase in life span of DBA2 mice after inoculation with L1210 leukemia intravenously at a dose of 60 mg/kg per day. The following applies: route intravenous. It is filed as functional. In outline: as §1
In experiment [9] the test system is Mus musculus. Nature of the experiment: Number of survivors of DBA2 mice on 30th day after inoculation with L1210 leukemia cell line intravenously at a dose of 65 mg/kg/day; 0/10. It is filed as functional. The following applies: route intravenous.
In experiment [10] the test system is Mus musculus. Put plainly: Number of survivors on 60th day at dose 50 mg/kg/day in 10 mice implanted with P388 leukemia cell line; 5/10. The format is functional.
Experiment [11] relates to Mus musculus. Put plainly: Percent increase in life span at dose 40 mg/kg/day in 10 mice implanted with P388 leukemia cell line. The format is functional. In outline: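 Female DBA2 mice inoculated iv on day 0 with 10^4 P388 cells; single iv treatment on day 1 with drug as sulfate salt in physiological saline. Survival followed; %ILS from all deaths and survivors as (T/C × 100) − 100, maximal MST 30 days; survivors counted on days 30 and 60. Most experiments confirmed three times.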

The test system of experiment [12] is Mus musculus. Nature of the experiment: Percent increase in life span at dose 55 mg/kg/day in 10 mice implanted with P388 leukemia cell line for 1st schedule day. It is filed as functional.
The subject of experiment [13] is Mus musculus. Put plainly: Number of survivors on 60th day at dose 75 mg/kg/day in 7 mice implanted with P388 leukemia cell line for 1,8,15 scheduled days in Exp-1; 6/10. The format is functional.
Experiment [14] has as its system Mus musculus. Put plainly: Percent increase in life span at dose 60 mg/kg/day in 10 mice implanted with P388 leukemia cell line for 1st schedule day. It is filed as functional.
Experiment [15] deals with Mus musculus. Put plainly: Number of survivors on 30th day at dose 20 mg/kg/day in 10 mice implanted with P388 leukemia cell line; 0/10. The format is functional.
Experiment [16] relates to Mus musculus. Put plainly: Number of survivors on 30th day at dose 40 mg/kg/day in 10 mice implanted with P388 leukemia cell line; 5/10. It is filed as functional.
For experiment [17], the system named is Mus musculus. Put plainly: Number of survivors on 60th day at dose 60 mg/kg/day in 10 mice implanted with P388 leukemia cell line; 3/10. The format is functional.
For experiment [18], the system named is Mus musculus. Nature of the experiment: Number of survivors on 60th day at dose 65 mg/kg/day in 7 mice implanted with P388 leukemia cell line for 1,8,15 scheduled days in Exp-2; 0/10. It is filed as functional.
Experiment [19] deals with Mus musculus. Put plainly: Number of survivors on 60th day at dose 70 mg/kg/day in 10 mice implanted with P388 leukemia cell line; 0/11. It is filed as functional.
In experiment [20] the test system is Mus musculus. Put plainly: Number of survivors on 30th day at dose 56 mg/kg/day in 10 mice implanted with P388 leukemia cell line; 4/10. The format is functional.
The subject of experiment [21] is Mus musculus. Nature of the experiment: Number of survivors on 30th day at dose 70 mg/kg/day in 10 mice implanted with P388 leukemia cell line; 5/11. The format is functional.
Experiment [22] has as its system Mus musculus. Nature of the experiment: Number of survivors on 30th day at dose 60 mg/kg/day in 10 mice implanted with P388 leukemia cell line 1,5,9 scheduled days; 9/9. The format is functional.
The subject of experiment [23] is Mus musculus. Nature of the experiment: Number of survivors of DBA2 mice on 30th day after inoculation with L1210 leukemia cell line intravenously at a dose of 3 mg/kg/day; 0/11. It is filed as functional. The settings on record: route intravenous.
In experiment [24] the test system is Mus musculus. Put plainly: Percent increase in life span at dose 2 mg/kg/day in 10 mice implanted with P388 leukemia cell line for 1st scheduled day. It is filed as functional.
Experiment [25] has as its system Mus musculus. Put plainly: Number of survivors on 30th day at dose 2.5 mg/kg/day in 10 mice implanted with P388 leukemia cell line; 0/10. The format is functional.
The subject of experiment [26] is Mus musculus. Nature of the experiment: Number of survivors on 60th day at dose 2.5 mg/kg/day in 7 mice implanted with P388 leukemia cell line for 1,8,15 scheduled days from Exp-2; 0/11. The format is functional.
The subject of experiment [27] is Mus musculus. Put plainly: Percent increase in life span at dose 6 mg/kg/day in 7 mice implanted with P388 leukemia cell line for 1,8,15 schedule days from Exp-1. The format is functional.
In experiment [28] the test system is Mus musculus. Nature of the experiment: Percent increase in life span at dose 8 mg/kg/day in 7 mice implanted with P388 leukemia cell line for 1,8,15 schedule days from Exp-2. The format is functional.
Experiment [29] has as its system Mus musculus. Nature of the experiment: Number of survivors on 60th day at dose 8 mg/kg/day in 7 mice implanted with P388 leukemia cell line for 1,8.15 scheduled days from Exp-1; 0/9. The format is functional.
Experiment [30] deals with Mus musculus. Put plainly: Number of survivors on 60th day at dose 4 mg/kg/day in 10 mice implanted with P388 leukemia cell line; 0/9. The format is functional.
Experiment [31] concerns Mus musculus. Put plainly: Number of survivors of DBA2 mice on 30th day after inoculation with L1210 leukemia cell line intravenously at a dose of 10 mg/kg/day; 0/10. It is filed as functional. The settings on record: route intravenous.
Experiment [32] concerns Mus musculus. Put plainly: Number of survivors on 30th day at dose 5 mg/kg/day in 9 mice implanted with P388 leukemia cell line; 1/9. It is filed as functional.
The test system of experiment [33] is Mus musculus. Put plainly: Percent increase in life span at dose 0.5 mg/kg/day in 10 mice implanted with P388 leukemia cell line. It is filed as functional.
Experiment [34] deals with Mus musculus. Put plainly: Percent increase in life span at dose 1 mg/kg/day in 10 mice implanted with P388 leukemia cell line. The format is functional.
The test system of experiment [35] is Mus musculus. Nature of the experiment: Number of survivors of DBA2 mice on 60th day after inoculation with L1210 leukemia cell line intraperitoneally at a dose of 2 mg/kg/day; 0/11. It is filed as functional. The following applies: route intraperitoneal.
The test system of experiment [36] is Mus musculus. Put plainly: Number of survivors of DBA2 mice on 30th day after inoculation with L1210 leukemia cell line intravenously at a dose of 4.5 mg/kg/day; 0/10. The format is functional. The following applies: route intravenous.
Experiment [37] deals with Mus musculus. Nature of the experiment: Percent increase in life span of DBA2 mice after inoculation with L1210 leukemia intravenously at a dose of 1.5 mg/kg per day. The format is functional. The settings on record: route intravenous.
Experiment [38] relates to Mus musculus. Nature of the experiment: Number of survivors on 60th day at dose 1.5 mg/kg/day in 10 mice implanted with P388 leukemia cell line; 0/10. The format is functional.
In experiment [39] the test system is Mus musculus. Nature of the experiment: Number of survivors of DBA2 mice on 60th day after inoculation with L1210 leukemia cell line intravenously at a dose of 4.5 mg/kg/day; 0/10. It is filed as functional. The settings on record: route intravenous.

The structures appear in SMILES notation.

In the case of `CC[C@]1(O)C[C@@H]2CN(CCc3c([nH]c4ccccc34)[C@@](C(=O)OC)(c3cc4c(cc3OC)N(C)[C@H]3[C@@](O)(C(=O)OC)[C@H](OC(C)=O)[C@]5(CC)C=CCN6CC[C@]43[C@@H]65)C2)C1` [VINBLASTINE], the Survivors in the experiment on Mus musculus [1] was determined as 0; with Mus musculus [2], 0; in the experiment on Mus musculus [3] it was 0; with Mus musculus [4], 1. Besides, the ILS at 4 mg/kg/day in the experiment on Mus musculus [5] stood at 0%.

`CCOC(=O)[C@H](Cc1c[nH]c2ccccc12)NC(=O)[C@@]1(O)[C@H](O)[C@]2(CC)C=CCN3CC[C@@]4(c5cc([C@@]6(C(=O)OC)C[C@H]7C[N@](CCc8c6[nH]c6ccccc86)C[C@](O)(CC)C7)c(OC)cc5N(C)[C@@]14C)[C@@H]32`: the ILS at 75 mg/kg/day in the experiment with Mus musculus [6] came out at 108%. For the same compound, the ILS at 45 mg/kg/day in the experiment on Mus musculus [7] came out at 92%. Moreover, the results for the increase in lifespan (ILS) at 60 mg/kg/day in the experiment with Mus musculus [8] and with Mus musculus [14] were 58% and greater than 224%, respectively. Moreover, the Survivors in the experiment on Mus musculus [9] stood at 0; with Mus musculus [10], 5; with Mus musculus [13], 6; with Mus musculus [15] it was 0; in the experiment with Mus musculus [16], 5; in the experiment on Mus musculus [17], 3. Moreover, the Survivors in the experiment with Mus musculus [18] is 0; with Mus musculus [19], 0; in the experiment with Mus musculus [20], 4; in the experiment on Mus musculus [21] it was 5; in the experiment on Mus musculus [22], 9. The same compound showed an ILS at 40 mg/kg/day with Mus musculus [11] of 58.8%. In the experiment on Mus musculus [12], this compound registered an ILS at 55 mg/kg/day greater than 261%.

In the case of `CC[C@]1(O)C[C@@H]2CN(CCc3c([nH]c4ccccc34)[C@@](C(=O)OC)(c3cc4c(cc3OC)N(C)[C@H]3[C@@](O)(C(N)=O)[C@H](O)[C@]5(CC)C=CCN6CC[C@]43[C@@H]65)C2)C1` [VINDESINE], the Survivors with Mus musculus [23], with Mus musculus [25] and with Mus musculus [26] was 0 each time. In addition, in the experiment on Mus musculus [24], the ILS at 2 mg/kg/day turned out to be 28%.

`CCOC(=O)[C@@H](NC(=O)[C@@]1(O)[C@H](O)[C@]2(CC)C=CCN3CC[C@@]4(c5cc([C@@]6(C(=O)OC)C[C@H]7C[N@](CCc8c6[nH]c6ccccc86)C[C@](O)(CC)C7)c(OC)cc5N(C)[C@@]14C)[C@@H]32)[C@@H](C)CC`: in the experiment on Mus musculus [27], the ILS at 6 mg/kg/day came to 150%. Moreover, in the experiment on Mus musculus [28], the ILS at 8 mg/kg/day is greater than 482%. Moreover, the Survivors in the experiment with Mus musculus [29] was found to be 0; with Mus musculus [30] it was 0; with Mus musculus [31], 0; with Mus musculus [32] it was 1.

Regarding `CC[C@]1(O)C[C@H]2CN(CCc3c([nH]c4ccccc34)[C@@](C(=O)OC)(c3cc4c(cc3OC)N(C=O)[C@H]3[C@@](O)(C(=O)OC)[C@H](OC(C)=O)[C@]5(CC)C=CCN6CC[C@]43[C@@H]65)C2)C1` [VINCRISTINE], the increase in lifespan (ILS) at 0.5 mg/kg/day in the experiment on Mus musculus [33] came out at 4%. In the experiment with Mus musculus [34], this compound had an ILS at 1 mg/kg/day of 16%. In addition, the Survivors in the experiment with Mus musculus [35], in the experiment on Mus musculus [36], in the experiment with Mus musculus [38] and with Mus musculus [39] was 0 throughout. The compound further had an increase in life span (ILS) at 1.5 mg/kg/day in the experiment on Mus musculus [37] of 12%.

A word on the ILS: it is the gain in survival time of treated over control animals, in per cent. A high value points to much gain in survival.
